# According to ChEMBL document CHEMBL3808340, “Development of Novel 1,2,3,4-Tetrahydroquinoline Scaffolds as Potent NF-κB Inhibitors and Cytotoxic Agents” (ACS Med Chem Lett, 2016):
# Assays:
# [1] = Cytotoxicity against human PC3 cells after 72 hrs by sulforhodamine B assay; type: functional; details: PC-3, 72 h
# Summary of the method: (§1)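 Sulforhodamine B staining following the NCI (USA) protocol was used to estimate cell number indirectly in six human cancer lines. GI50 is the concentration giving a 50% decrease in net cell growth, reported as the mean of three experiments.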
# ACHN = experiment: Cytotoxicity against human ACHN cells after 72 hrs by sulforhodamine B assay; type: functional; summary of the method: as §1
# [2] = Cytotoxicity against human HCT15 cells after 72 hrs by sulforhodamine B assay; type: functional; details: HCT-15, 72 h; summary of the method: as §1
# [3] = Inhibition of LPS-induced NFkappaB (unknown origin) transcriptional activity expressed in mouse RAW264.7 cells incubated for 16 hrs by SEAP based reporter gene assay; type: cell-based; details: RAW264.7, 16 h
# MDA-MB-231 = experiment: Cytotoxicity against human MDA-MB-231 cells after 72 hrs by sulforhodamine B assay; type: functional; details: MDA-MB-231, 72 h; summary of the method: as §1
# NCI-H23 = experiment: Cytotoxicity against human NCI-H23 cells after 72 hrs by sulforhodamine B assay; type: functional; details: NCI-H23, 72 h; summary of the method: as §1
# RAW264.7 = experiment: Inhibition of LPS-induced NFkappaB (unknown origin) transcriptional activity expressed in mouse RAW264.7 cells at 100 uM incubated for 16 hrs by SEAP based reporter gene assay relative to control; type: cell-based
# [4] = Cytotoxicity against human NUGC3 cells after 72 hrs by sulforhodamine B assay; type: functional; details: NUGC-3, 72 h; summary of the method: as §1
# Homo sapiens [5] = species on record: Homo sapiens; experiment: Potency index, ratio of KL-1156 IC50 to compound IC50 for LPS-induced NFkappaB (unknown origin) transcriptional activity expressed in mouse RAW264.7 cells; type: cell-based
# Homo sapiens [6] = species on record: Homo sapiens; experiment: Potency index, ratio of PDTC IC50 to compound IC50 for LPS-induced NFkappaB (unknown origin) transcriptional activity expressed in mouse RAW264.7 cells; type: cell-based
IC50 [3] [µM],Compound,GI50 [1] [µM],GI50 (ACHN) [µM],GI50 [2] [µM],GI50 (MDA-MB-231) [µM],GI50 (NCI-H23) [µM],inhibition (RAW264.7) [%],GI50 [4] [µM],Ratio IC50 (Homo sapiens [5]),Ratio IC50 (Homo sapiens [6])
20,O=C(Nc1ccccc1O)C1CCc2ccccc2N1C(=O)c1ccccc1Cl (stereo not given),60,44.2,44.9,47.4,46.9,78,36.8,,
53,COc1cc2c(cc1O)CCC(C(=O)Nc1ccccc1)O2 (stereo not given),,,,,,72,,,
51,CCCCCCCCC(=O)N1c2ccccc2CCC1C(=O)Nc1cc(C(F)(F)F)cc(C(F)(F)F)c1 (stereo not given),7.43,4.52,4.97,7.53,3.23,58,2.23,,
27,O=C(Nc1cc(C(F)(F)F)cc(C(F)(F)F)c1)C1CCc2ccccc2N1C(=O)c1cccc(Cl)c1 (stereo not given),1.05,0.813,0.625,1.19,0.42,68,0.56,,
0.7,O=C(Nc1ccccc1C(F)(F)F)C1CCc2ccccc2N1C(=O)c1cccc(Cl)c1 (stereo not given),0.729,0.526,0.797,0.288,0.292,90,0.754,75,53
23,CC(=O)N1c2ccccc2CCC1C(=O)Nc1cc(C(F)(F)F)cc(C(F)(F)F)c1 (stereo not given),> 70,> 70,> 70,> 70,> 70,85,> 70,,
29,O=C(Nc1cc(C(F)(F)F)cc(C(F)(F)F)c1)C1CCc2ccccc2N1C(=O)c1ccccc1 (stereo not given),3.5,2.92,3.54,2.43,2.13,66,1.68,,
23,O=C(Nc1cc(C(F)(F)F)cc(C(F)(F)F)c1)C1CCc2ccccc2N1C(=O)c1ccccc1Cl (stereo not given),8.04,4.7,4.05,5.25,2.08,90,1.93,,
20,O=C(Nc1ccccc1O)C1CCc2ccccc2N1C(=O)c1ccc(Cl)cc1 (stereo not given),25.1,19.6,20.2,19.6,19.2,82,13.4,,

# The next lines start with the molecule.
Compound,IC50 [3] [µM],GI50 [1] [µM],GI50 (ACHN) [µM],GI50 [2] [µM],GI50 (MDA-MB-231) [µM],GI50 (NCI-H23) [µM],inhibition (RAW264.7) [%],GI50 [4] [µM],Ratio IC50 (Homo sapiens [5]),Ratio IC50 (Homo sapiens [6])
CCC(=O)N1c2ccccc2CCC1C(=O)Nc1cc(C(F)(F)F)cc(C(F)(F)F)c1 (stereo not given),20,8.54,7.72,7.62,7.28,7.82,91,7.22,,
O=C(Nc1ccccc1C(F)(F)F)c1ccc2ccccc2n1,,,,,,> 90,,,,
S=C(S)N1CCCC1 [PYRROLIDINE DITHIOCARBAMATE],37.2,,,,,,,,,
O=C(Nc1ccccc1O)C1CCc2ccccc2N1 (stereo not given),83,4.31,3.99,5.61,5.26,2.23,57,2.68,,
COc1cccc2c1C(=O)c1c(O)c3c(c(O)c1C2=O)C[C@@](O)(C(=O)CO)C[C@@H]3O[C@H]1C[C@H](N)[C@H](O)[C@H](C)O1 [DOXORUBICIN],,0.0923,0.0995,0.0854,0.112,0.0726,,0.125,,
CCC(=O)N1c2ccccc2CCC1C(=O)Nc1ccccc1O (stereo not given),,> 90,> 90,> 90,> 90,> 90,31,> 90,,
O=C(Nc1ccccc1O)c1ccc2ccccc2n1,,,,,,87.5,,,,
O=C(Nc1ccc(C(F)(F)F)cc1)c1ccc2ccccc2n1,,,,,,> 90,,,,
CCCCCCCCC(=O)N1c2ccccc2CCC1C(=O)Nc1ccccc1O (stereo not given),,45.2,65,38.4,54.3,55.8,22,31.1,,
O=C(Nc1ccccc1)c1ccc2ccccc2n1,,,,,,108,,,,
O=C(Nc1cc(C(F)(F)F)cc(C(F)(F)F)c1)c1ccc2ccccc2n1,,,,,,1.44,,,,
